The source made the active and inactive calls. The rule behind the calls is not given here.
Legend:
U2OS [1] = assay: Effect on RNAPII total protein expression in human U2OS cells at 2.5 to 20 uM incubated for 48 hrs by Western blot analysis; type: functional, cell-based; conditions: dose 2.5-20 µM
In short: (§1)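 Cells seeded in 6-well plates (6 × 10^5 cells/well) and treated with 2.5, 5, 10, 20 μM for 48 h. RIPA lysates resolved by SDS-PAGE and blotted to nitrocellulose. Primary antibodies to CDK9, RNAPII ser2, total RNAPII, MCL-1, BIRC5 and tubulin (1:1000, 4 °C overnight), then IR-dye secondaries; infrared imaging. Densitometry relative to tubulin, mean ± SE in triplicate.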

U2OS [2] = assay: Cytotoxicity against human U2OS cells assessed as inhibition of cell proliferation incubated for 5 days by MTT assay; type: functional, cell-based
In short: (§2)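 Cells in RPMI 1640 with 10% FBS, seeded at 4 × 10^3 cells/well in 96-well plates and exposed to 0, 2.5, 5, 10, 20 μM for 5 days. MTT (5 mg/mL stock) added for 4 h at 37 °C; formazan dissolved in acid isopropanol and read at 490 nm. IC50 from the dose–response; mean ± SE of 2 experiments in triplicate.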

KHOS/NP [3] = assay: Cytotoxicity against human KHOS/NP cells assessed as inhibition of cell proliferation incubated for 5 days by MTT assay; type: functional, cell-based; in short: as §2
U2OS [4] = assay: Cytotoxicity against human U2OS cells assessed as morphological changes incubated for 3 days by microscopic analysis; type: functional, cell-based; conditions: dose 2.5-20 µM, time 3.0 day
In short: (§3)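 Cells treated with 0, 2.5, 5, 10, 20 μM for 72 h, then examined by light microscopy for morphology and number of viable cells.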

KHOS/NP [5] = assay: Cytotoxicity against human KHOS/NP cells assessed as morphological changes incubated for 3 days by microscopic analysis; type: functional, cell-based; conditions: dose 2.5-20 µM, time 3.0 day; in short: as §3
U2OS [6] = assay: Cytotoxicity against human U2OS cells assessed as reduction in viable cell number incubated for 3 days by microscopic analysis; type: functional, cell-based; conditions: dose 2.5-20 µM, time 3.0 day; in short: as §3
KHOS/NP [7] = assay: Cytotoxicity against human KHOS/NP cells assessed as reduction in viable cell number incubated for 3 days by microscopic analysis; type: functional, cell-based; conditions: dose 2.5-20 µM, time 3.0 day; in short: as §3
[8] = target: Cyclin-dependent kinase 9 (Homo sapiens) (UniProt P50750); assay: Inhibition of CDK9 in human U2OS cells assessed as reduction in phosphorylated RNAPII protein expression at Ser2 residue incubated for 48 hrs by Western blot analysis; type: cell-based; conditions: dose 2.5-20 µM; in short: as §1
[9] = target: Cyclin-dependent kinase 9 (Homo sapiens) (UniProt P50750); assay: Inhibition of CDK9 in human KHOS/NP cells assessed as reduction in phosphorylated RNAPII protein expression at Ser2 residue incubated for 48 hrs by Western blot analysis; type: cell-based; conditions: dose 2.5-20 µM; in short: as §1
[10] = target: Cyclin-dependent kinase 9 (Homo sapiens) (UniProt P50750); assay: Inhibition of CDK9 in human U2OS cells assessed as reduction in MCL-1 protein expression incubated for 48 hrs by Western blot analysis; type: cell-based; conditions: dose 2.5-20 µM; in short: as §1
[11] = target: Cyclin-dependent kinase 9 (Homo sapiens) (UniProt P50750); assay: Inhibition of CDK9 in human KHOS/NP cells assessed as reduction in MCL-1 protein expression incubated for 48 hrs by Western blot analysis; type: cell-based; conditions: dose 2.5-20 µM; in short: as §1
[12] = target: Cyclin-dependent kinase 9 (Homo sapiens) (UniProt P50750); assay: Inhibition of CDK9 in human U2OS cells assessed as reduction in BIRC5 protein expression incubated for 48 hrs by Western blot analysis; type: cell-based; conditions: dose 2.5-20 µM; in short: as §1
[13] = target: Cyclin-dependent kinase 9 (Homo sapiens) (UniProt P50750); assay: Inhibition of CDK9 in human KHOS/NP cells assessed as reduction in BIRC5 protein expression incubated for 48 hrs by Western blot analysis; type: cell-based; conditions: dose 2.5-20 µM; in short: as §1
KHOS/NP [14] = assay: Effect on RNAPII total protein expression in human KHOS/NP cells at 2.5 to 20 uM incubated for 48 hrs by Western blot analysis; type: functional, cell-based; conditions: dose 2.5-20 µM; in short: as §1
U2OS [15] = assay: Effect on CDK9 protein expression in human U2OS cells at 2.5 to 20 uM incubated for 48 hrs by Western blot analysis; type: functional, cell-based; conditions: dose 2.5-20 µM; in short: as §1
KHOS/NP [16] = assay: Effect on CDK9 protein expression in human KHOS/NP cells at 2.5 to 20 uM incubated for 48 hrs by Western blot analysis; type: functional, cell-based; conditions: dose 2.5-20 µM; in short: as §1
U2OS [17] = assay: Induction of apoptosis in human U2OS cells assessed as viable cells at 10 uM by Annexin V/PI staining based flow cytometry analysis (reference value: 94.5%); type: functional; conditions: read-out: Activity
U2OS [18] = assay: Induction of apoptosis in human U2OS cells assessed as early apoptotic cells at 10 uM by Annexin V/PI staining based flow cytometry analysis (reference value: 5%); type: functional
U2OS [19] = assay: Induction of apoptosis in human U2OS cells assessed as late apoptotic cells at 10 uM by Annexin V/PI staining based flow cytometry analysis (reference value: 0.4%); type: functional
U2OS [20] = assay: Induction of apoptosis in human U2OS cells assessed as dead cells at 10 uM by Annexin V/PI staining based flow cytometry analysis (reference value: 0.1%); type: functional
KHOS/NP [21] = assay: Induction of apoptosis in human KHOS/NP cells assessed as viable cells at 10 uM by Annexin V/PI staining based flow cytometry analysis (reference value: 94.1%); type: functional; conditions: read-out: Activity
KHOS/NP [22] = assay: Induction of apoptosis in human KHOS/NP cells assessed as early apoptotic cells at 10 uM by Annexin V/PI staining based flow cytometry analysis (reference value: 5.3%); type: functional
KHOS/NP [23] = assay: Induction of apoptosis in human KHOS/NP cells assessed as late apoptotic cells at 10 uM by Annexin V/PI staining based flow cytometry analysis (reference value: 0.3%); type: functional
U2OS [24] = assay: Inhibition of colony formation in human U2OS cells assessed as reduction in colony number and size incubated for 12 days by Giemsa staining based analysis; type: functional, cell-based; conditions: dose 5-10 µM, time 12.0 day
In short: (§4)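 Seeded at 150 cells/well in 12-well plates with 0, 5 or 10 μM inhibitor; 12 days at 37 °C. Colonies fixed 10 min in methanol, stained 20 min with 10% Giemsa and photographed.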

KHOS/NP [25] = assay: Inhibition of colony formation in human KHOS/NP cells assessed as reduction in colony number and size incubated for 12 days by Giemsa staining based analysis; type: functional, cell-based; conditions: dose 5-10 µM, time 12.0 day; in short: as §4
U2OS [26] = assay: Inhibition of cell migration in human U2OS cells at 10 uM by wound healing assay; type: functional, cell-based; conditions: time 24-72 hrs
In short: (§5)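 Monolayers of 4 × 10^5 cells/well in 6-well plates, grown overnight, scratched with two parallel lines, then exposed to 10 μM in 2% FBS medium for 72 h. Photographed at 0, 24, 48, 72 h; width measured at five sites per image. Migration distance = (width at 0 h − width at time point)/2.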

KHOS/NP [27] = assay: Inhibition of cell migration in human KHOS/NP cells at 10 uM by wound healing assay; type: functional, cell-based; conditions: time 24-72 hrs; in short: as §5
U2OS [28] = assay: Antitumor activity against human U2OS cells cultured as 3D spheroids assessed as reduction in spheroid diameter at 10 uM incubated for 12 days with media replacement for every 24 to 48 hrs and measured every 2 days by Calcein AM staining based fluorescence microscopic analysis relative to control; type: functional; design: scale not given: the % may be the effect or the level left; conditions: time 12 day
In short: (§6)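 Spheroids grown in 3D hydrogel culture plates, 2 × 10^5 cells/well, with 10 μM inhibitor added at seeding; untreated cells as blank control. 37 °C, 5% CO2, medium changed every 24–48 h. Diameter photographed every 2 days; at 12 days spheroids harvested, stained 15 min with 0.25 μM Calcein AM and imaged by fluorescence microscopy. Mean ± SE of 2 experiments in triplicate.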

KHOS/NP [29] = assay: Antitumor activity against human KHOS/NP cells cultured as 3D spheroids assessed as reduction in spheroid diameter at 10 uM incubated for 12 days with media replacement for every 24 to 48 hrs and measured every 2 days by Calcein AM staining based fluorescence microscopic analysis relative to control; type: functional; design: scale not given: the % may be the effect or the level left; conditions: time 12 day; in short: as §6

Sequence of Cyclin-dependent kinase 9 (Homo sapiens) (P50750 whole entry): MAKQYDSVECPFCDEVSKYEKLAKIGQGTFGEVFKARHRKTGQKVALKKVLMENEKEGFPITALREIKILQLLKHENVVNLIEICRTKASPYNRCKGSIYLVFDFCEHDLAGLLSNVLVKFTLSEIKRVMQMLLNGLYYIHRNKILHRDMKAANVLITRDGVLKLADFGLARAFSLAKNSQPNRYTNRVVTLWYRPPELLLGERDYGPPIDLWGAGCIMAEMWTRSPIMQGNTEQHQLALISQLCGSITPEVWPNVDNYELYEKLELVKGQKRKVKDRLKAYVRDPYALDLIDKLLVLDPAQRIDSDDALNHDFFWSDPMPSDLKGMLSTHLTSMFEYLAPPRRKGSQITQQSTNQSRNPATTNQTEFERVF

COc1ccccc1-c1cc(Nc2cccc(CS(N)(=O)=O)c2)ncn1
Activity (U2OS [1]): inactive
IC50 (U2OS [2]; 120 h): 5.8 µM
Activity (U2OS [2]; time 5.0 day): Dose-Dependent Effect
IC50 (KHOS/NP [3]; 120 h): 6.5 µM
Activity (KHOS/NP [3]; time 5.0 day): Dose-Dependent Effect
Activity (U2OS [4]): Dose-Dependent Effect
Activity (KHOS/NP [5]): Dose-Dependent Effect
Activity (U2OS [6]): Dose-Dependent Effect
Activity (KHOS/NP [7]): Dose-Dependent Effect
inhibition [8]: Dose-Dependent Effect
inhibition [9]: Dose-Dependent Effect
inhibition [10]: Dose-Dependent Effect
inhibition [11]: Dose-Dependent Effect
inhibition [12]: Dose-Dependent Effect
inhibition [13]: Dose-Dependent Effect
Activity (KHOS/NP [14]): inactive
Activity (U2OS [15]): inactive
Activity (KHOS/NP [16]): inactive
viability at 10 µM (U2OS [17]): 91.8%
Activity (U2OS [18]): 6.4%
Activity (U2OS [19]): 1.5%
Activity (U2OS [20]): 0.3%
viability at 10 µM (KHOS/NP [21]): 88.5%
Activity (KHOS/NP [22]): 2.8%
Activity (KHOS/NP [23]): 6%
inhibition (U2OS [24]): Dose-Dependent Effect
inhibition (KHOS/NP [25]): Dose-Dependent Effect
inhibition (U2OS [26]): Dose-Dependent Effect
inhibition (KHOS/NP [27]): Dose-Dependent Effect
Activity (U2OS [28]): 57.4%
Activity (KHOS/NP [29]): 48.8%
